Results published in ChEMBL document CHEMBL1125396, “Synthesis and in vitro biological profile of all four isomers of the potent muscarinic agonist 3-(3-methyl-1,2,4-oxadiazol-5-yl)-1-azabicyclo[2.2.1]heptane” (J Med Chem, 1992).
pEC50: −log10 of the molar value.

Tests used:
[1] = target: T1, Muscarinic acetylcholine receptor M1 (Rattus norvegicus, UniProt P08482); assay: Compound was tested in vitro for depolarizing response on the rat superior cervical ganglion (mediated by Muscarinic M1 receptor; format: functional, tissue-based
T1 sequence (P08482 whole entry): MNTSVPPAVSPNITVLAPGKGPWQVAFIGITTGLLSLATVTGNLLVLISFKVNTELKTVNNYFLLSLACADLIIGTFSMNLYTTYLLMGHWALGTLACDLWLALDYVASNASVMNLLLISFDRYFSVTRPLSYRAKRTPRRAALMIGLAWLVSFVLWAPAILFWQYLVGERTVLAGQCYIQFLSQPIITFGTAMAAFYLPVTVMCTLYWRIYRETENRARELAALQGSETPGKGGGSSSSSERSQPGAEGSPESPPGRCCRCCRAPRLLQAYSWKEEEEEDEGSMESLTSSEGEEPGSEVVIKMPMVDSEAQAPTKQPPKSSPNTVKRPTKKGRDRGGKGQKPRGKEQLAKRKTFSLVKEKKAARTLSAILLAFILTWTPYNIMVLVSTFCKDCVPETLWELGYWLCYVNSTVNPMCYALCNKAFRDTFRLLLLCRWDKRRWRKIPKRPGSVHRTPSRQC
Outline: (§1)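 Responses related to a reference depolarizing response set at 1.0. Agonist concentration raised until response levelled off; EC50 taken as concentration giving half-maximum; at least two determinations, each ganglion from a different rat.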

[2] = target: T2, Muscarinic acetylcholine receptor M2 (Homo sapiens, UniProt P08172); assay: In vitro negative chronotropic effect on electrically driven guinea pig atria(mediated by Muscarinic M2 receptor); format: functional, Cavia porcellus; details: target entry is the homologue from another species
T2 sequence (P08172 whole entry): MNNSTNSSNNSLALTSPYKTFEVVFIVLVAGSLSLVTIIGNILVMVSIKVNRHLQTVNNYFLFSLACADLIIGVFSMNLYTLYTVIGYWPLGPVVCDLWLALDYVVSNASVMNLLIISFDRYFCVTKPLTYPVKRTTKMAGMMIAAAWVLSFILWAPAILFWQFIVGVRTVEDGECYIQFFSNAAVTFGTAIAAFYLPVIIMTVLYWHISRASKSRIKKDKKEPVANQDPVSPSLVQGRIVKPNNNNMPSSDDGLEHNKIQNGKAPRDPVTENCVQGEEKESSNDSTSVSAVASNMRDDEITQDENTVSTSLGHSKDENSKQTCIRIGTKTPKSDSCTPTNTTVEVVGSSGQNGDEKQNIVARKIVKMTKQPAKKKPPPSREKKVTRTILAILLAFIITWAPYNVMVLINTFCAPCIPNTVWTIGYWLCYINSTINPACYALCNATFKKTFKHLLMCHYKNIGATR
Outline: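 Paired atria from male guinea pigs (300-400 g) under 1 g tension in Krebs bicarbonate with 22 mM glucose, paced by field stimulation (3-4 Hz, 2-3 ms). After 60 min equilibration, noncumulative dose-response curves for negative chronotropy, each application held to maximum effect; ≥45 min between curves. EC50 from geometric mean of at least two determinations.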

[3] = target: Muscarinic acetylcholine receptor M3 (Cavia porcellus, UniProt Q8VH26); assay: In vitro contraction of guinea pig myenteric plexus preparation (mediated by Muscarinic M3 receptor); format: functional
Outline: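 Distal ileum longitudinal muscle-myenteric plexus strips from male guinea pigs (300-400 g) under 1 g tension in 3 mL Krebs bicarbonate, 37 °C, equilibrated ≥60 min. Isometric contraction read for ≥30 s to clear peak, ≥45 min between compounds; responses as % of 1 μM carbachol maximum. EC50 by nonlinear iterative curve fitting; geometric mean of at least four determinations.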

[4] = target: T3, Muscarinic acetylcholine receptor M2 (Homo sapiens) (UniProt P08172); assay: In Vitro evaluation for the relative maximum against Muscarinic M2 receptor compare to carbachol; format: functional; details: Cavia porcellus
T3 sequence (whole entry): T2 sequence (P08172 whole entry)
Outline: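 Guinea pig paired atria (male, 300-400 g) in Krebs bicarbonate with 22 mM glucose, 1 g tension, electrically paced (3-4 Hz, 2-3 ms); noncumulative dose-response curves to maximum negative chronotropic effect, ≥45 min apart; maximum response expressed relative to that of carbachol.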

[5] = target: T4, Muscarinic acetylcholine receptor (Rattus norvegicus) (UniProt P08482+P08483+P08485+P08911+P10980); assay: In vitro ability to displace [3H]oxotremorine-M from the muscarinic receptor in rat cerebral cortical membranes; format: cell membranes
Outline: (§2)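 Rat cortical P2 membranes washed and resuspended 1/100 (wet w/v) in 20 mM HEPES pH 7.4. [3H]oxotremorine-M at 0.2-5 nM, nonspecific binding with 2 μM atropine; 40 min at 30 °C; filtration on polyethyleneimine-presoaked GF/C filters, saline wash, scintillation counting. Kapp corrected for ligand occupancy; four concentrations in triplicate; geometric mean of ≥3 determinations.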

[6] = target: T5, Muscarinic acetylcholine receptor M1 (Rattus norvegicus) (UniProt P08482); assay: In vitro evaluation for the relative maximum against Muscarinic M1 receptor compare to muscarine; format: functional
T5 sequence (whole entry): T1 sequence (P08482 whole entry)
Outline: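 Maximum depolarizing response determined by raising agonist concentration until plateau, expressed relative to muscarine; responses related to a reference depolarization set at 1.0; ganglia each from a different rat.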

[7] = target: T4, Muscarinic acetylcholine receptor (Rattus norvegicus); assay: In vitro ability to displace [3H]N-methylscopolamine from the muscarinic receptor in rat cerebral cortical membranes; format: cell membranes
Outline: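 Rat (250-300 g) cerebral cortex crude synaptosomal-mitochondrial membranes (sucrose homogenate, 1000g then 17000g spins). [3H]NMS at 0.01–1.0 nM, nonspecific binding with 2 μM atropine; 60 min at 30 °C; GF/B filtration, saline rinses, scintillation counting. Kapp corrected for ligand occupancy; four concentrations in triplicate; geometric mean of ≥3 separate determinations.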

[8] = target: Muscarinic acetylcholine receptor M3 (Cavia porcellus) (UniProt Q8VH26); assay: In vitro evaluation for the relative maximum against Muscarinic M3 receptor compare to carbachol; format: functional
Outline: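 Guinea pig ileum longitudinal muscle-myenteric plexus (male, 300-400 g), 1 g tension, Krebs bicarbonate at 37 °C; isometric tension change measured to peak; maximum response expressed as percentage of that to 1 μM carbachol.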

[9] = Ratio of Kapp(NMS)/Kapp(OXO-M)
Outline: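 Ratio of Kapp values from displacement of [3H]NMS (0.01–1.0 nM, 60 min, 30 °C) and of [3H]oxotremorine-M (0.2-5 nM, HEPES pH 7.4, 40 min, 30 °C) in rat cortical membranes; 2 μM atropine nonspecific; each Kapp occupancy-corrected geometric mean of ≥3 determinations.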

[10] = target: T1, Muscarinic acetylcholine receptor M1; assay: Compound was tested in vitro for depolarizing response on the rat superior cervical ganglion (mediated by Muscarinic M1 receptor); format: functional, tissue-based; outline: as §1
[11] = target: T4, Muscarinic acetylcholine receptor (Rattus norvegicus); assay: In vitro ability to displace muscarinic agonist [3H]oxotremorine-M from high affinity state of the receptor in rat cerebral cortical membranes; format: cell membranes; details: Membrane; outline: as §2

Sequence of Muscarinic acetylcholine receptor M3 (Cavia porcellus) (Q8VH26 1-587): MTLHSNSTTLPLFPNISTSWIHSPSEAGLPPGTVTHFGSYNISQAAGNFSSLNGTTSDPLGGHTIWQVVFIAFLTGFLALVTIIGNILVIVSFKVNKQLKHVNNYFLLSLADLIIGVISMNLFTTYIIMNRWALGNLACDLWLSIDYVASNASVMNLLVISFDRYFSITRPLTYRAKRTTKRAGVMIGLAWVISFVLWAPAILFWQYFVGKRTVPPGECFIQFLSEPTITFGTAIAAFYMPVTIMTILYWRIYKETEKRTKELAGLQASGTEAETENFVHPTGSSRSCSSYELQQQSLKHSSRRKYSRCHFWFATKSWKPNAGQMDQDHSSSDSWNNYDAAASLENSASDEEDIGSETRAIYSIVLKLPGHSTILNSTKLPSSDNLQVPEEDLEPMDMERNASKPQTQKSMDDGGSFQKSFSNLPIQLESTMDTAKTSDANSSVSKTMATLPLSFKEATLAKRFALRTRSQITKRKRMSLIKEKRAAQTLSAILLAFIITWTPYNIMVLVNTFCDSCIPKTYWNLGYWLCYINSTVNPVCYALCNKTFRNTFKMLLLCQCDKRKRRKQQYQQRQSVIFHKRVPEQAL
Sequence of Muscarinic acetylcholine receptor M3 (Q8VH26 whole entry): as the sequence (Q8VH26 1-587) above

SMILES	pEC50 [1]	pEC50 [2]	pEC50 [3]	RM [4]	K app [5] [nM]	RM [6]	K app [7] [nM]	RM [8]	Ratio [9]	pEC50 [10]	K app [11] [nM]
Cc1noc([C@H]2CN3CC[C@@H]2C3)n1	7.05	7.72	7.80	0.96	1.6	0.76	2200	0.93	1400	–	–
Cc1noc([C@H]2CN3CC[C@H]2C3)n1	–	10.41	10.35	0.91	0.027	0.94	32	0.91	1200	8.62	–
Cc1noc([C@@H]2CN3CC[C@@H]2C3)n1	–	8.48	8.62	0.94	–	1.16	370	0.97	1200	8.15	0.32
C[N+](C)(C)CCOC(N)=O	–	–	–	–	4.9	–	22000	–	4500	–	–
